Measured values collected from several papers.
Protocols differ between the studies behind these lines.
BRAF: Serine/threonine-protein kinase B-raf (BRAF, Homo sapiens, UniProt P15056)
BRAF V600E: Serine/threonine-protein kinase B-raf (BRAF, Homo sapiens, UniProt P15056, V600E)

Structure (SMILES) | target | read-out | mode | technique | concentration | measurement | value
CCCCC(=O)Nc1ccc(-c2ccc3ncn(CCC)c(=O)c3c2)cn1 | BRAF | binding |  | competition with immobilised ligand | 0.5 µM | remaining binding | 97%
COc1ccc2[nH]c3c4[nH]c5ccc(OC)cc5c4c4c(c3c2c1)C(=O)NC4=O | BRAF V600E | binding |  |  | 1 µM | remaining binding | 89%
C#Cc1cnc(Nc2ccnc(CO)c2)nc1Nc1ccccc1S(C)(=O)=NC#N (centres unmarked) | BRAF | cell-free assay |  |  | 1 µM | remaining signal | 92%
C[C@H]1CC[C@H](n2c3cnccc3c3cnc(Nc4ccc5c(n4)CCN(C(=O)CO)C5)nc32)CC1 | BRAF | cell-free assay |  | competition with immobilised ligand | 1 µM | remaining binding | 74%
C=CC(=O)N1CCC([C@@H]2CCNc3c(C(N)=O)c(-c4ccc(Oc5ccccc5)cc4)nn32)CC1 | BRAF | enzyme activity | inhibitor |  | 1 µM | inhibition | 0%
N#Cc1ccc(NC(=O)Nc2ccccc2)cc1 | BRAF | cell-free assay |  | competition with immobilised ligand | 25 µM | remaining binding | 100%
CC#CC(=O)N1CCC[C@H]1c1nc(-c2ccc(C(=O)Nc3ccccn3)cc2)c2c(N)nccn12 | BRAF | enzyme activity | inhibitor |  | 1 µM | inhibition | 43%
C1=C/COCc2cc(ccc2OCCN2CCCC2)Nc2nccc(n2)-c2cccc(c2)COC/1 | BRAF V600E | binding |  |  | 0.1 µM | remaining binding | 85%
Cc1cc2c(C(N)=O)c(N)n(-c3c(C)ccc(O)c3C)c2nc1C | BRAF | enzyme activity | inhibitor | ADP detection | 3.333 µM | inhibition | 101%
C=CC(=O)N1CCC[C@@H](n2nc(-c3ccc(Oc4ccccc4)cc3)c3c(N)ncnc32)C1 | BRAF V600E | enzyme activity | inhibitor |  | 1 µM | inhibition | 61%
Cc1ccc(NC(=O)c2ccnc(C(F)(F)F)c2)cc1-c1cc(OCCO)nc(N2CCOCC2)c1 | BRAF V600E | binding |  |  | 1 µM | remaining binding | 0.35%
CO[C@@H]1[C@H](N(C)C(=O)c2ccccc2)C[C@H]2O[C@]1(C)n1c3ccccc3c3c4c(c5c6ccccc6n2c5c31)C(=O)NC4 | BRAF V600E | enzyme activity | inhibitor |  | 1 µM | inhibition | 0%
CN1CCN(C(=O)c2ccc(NC(=O)Nc3ccc(N(C)c4ccnc(Nc5ccc(CS(C)(=O)=O)cc5)n4)cc3)cc2)CC1 | BRAF | binding |  | competition with immobilised ligand | 1 µM | remaining binding | 89%
COc1ccc2oc(-c3ccc4nc(N)oc4c3)c/c(=N\c3ccccc3NC(=O)CCN)c2c1 | BRAF | binding |  |  | 1 µM | remaining binding | 98%
